The structures appear in SMILES notation. In brackets after ≈: the same amount, converted by molar mass. Some results are limits rather than exact numbers.

Series [1] relates to Candida tropicalis. Kind of series: Antifungal activity against azole-resistant Candida tropicalis assessed as reduction in fungal growth incubated for 48 hrs by broth microdilution method. It counts as functional. A digest of the protocol: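 CLSI broth microdilution in RPMI 1640 (glutamine, no bicarbonate) buffered to pH 7.0 with MOPS. Azole-resistant clinical C. tropicalis isolate, stored at -80 °C in glycerol, subcultured twice on Sabouraud dextrose agar. Inoculum from 24-h subcultures, final 0.5 to 2.5×10^3 cfu/ml. Compounds in DMSO, twofold final 1024–0.125 µg/ml. Incubated 35 °C, 48 h. MIC = lowest concentration fully inhibiting visible growth.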

The test system of series [2] is Candida albicans. Description: Antifungal activity against azole-susceptible Candida albicans ATCC 90028 assessed as reduction in fungal growth incubated for 48 hrs by broth microdilution method. It counts as functional. The following applies: ATCC 90028, 48 h. An outline of the steps:
(§1)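 CLSI broth microdilution in RPMI 1640 with MOPS at pH 7.0. Inoculum taken from 24-h Sabouraud subcultures, final 0.5-2.5×10^3 cfu/ml. Compounds in DMSO, twofold series 1024-0.125 µg/ml final. Incubated 48 h at 35 °C. MIC is the lowest concentration giving complete inhibition of visible growth. Fluconazole served as the reference.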
For orientation: In broth dilution the organism is exposed to a series of concentrations in liquid medium.

The test system of series [3] is Pichia kudriavzevii. Kind of series: Antifungal activity against azole-susceptible Candida krusei ATCC 6258 assessed as reduction in fungal growth incubated for 48 hrs by broth microdilution method. Type of series: functional. The note with it: ATCC 6258, 48 h. An outline of the steps:
as §1

Series [4] relates to Candida parapsilosis. Kind of series: Antifungal activity against azole-susceptible Candida parapsilosis ATCC 90018 assessed as reduction in fungal growth incubated for 48 hrs by broth microdilution method. The note with it: Lodderomyces parapsilosis, ATCC 90018, 48 h. It counts as functional. An outline of the steps: as §1
Series [5] deals with Candida albicans. Kind of series: Antifungal activity against Candida albicans by broth dilution assay. It counts as functional. An outline of the steps: as §1
Series [6] can be described thus: Cytotoxicity against human U937 cells assessed as cell viability at >= 8 ug/ml incubated for 24 to 48 hrs by MTT assay. Type of series: cell-based, U-937. The note with it: read-out: Activity. An outline of the steps: (§2)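 MTT assay on U937 monocytic cells, 4×10³ cells/well, in RPMI-1640 with 10% FBS. Eight concentrations, 0.125-32 µg/ml, DMSO ≤0.32% v/v, each in triplicate. Exposure 24 or 48 h at 37 °C, 5% CO₂, then MTT for 4 h. Formazan dissolved in SDS/DMF, absorbance read at 570 nm. Viability calculated relative to untreated cells.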

The subject of series [7] is Candida albicans. Kind of series: Disruption of Candida albicans SC5314 pre-formed mature biofilm assessed as reduction in biofilm biomass incubated for 24 hrs by spectrophotometry. Type of series: functional. An outline of the steps:
(§3)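 C. albicans SC5314 biofilms grown on a 96-peg lid (Calgary device, MBEC protocol) from 10^6 cfu/ml inoculum for 24 h at 37 °C. Pegs rinsed in 0.9% saline, then challenged 24 h at 35 °C with twofold dilutions, 512-0.5 µg/ml. MBIC: no well turbidity by visual inspection. MBEC: pegs sonicated into RPMI/2% glucose, regrowth overnight, OD 550 nm plus visual turbidity.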

In series [8] the test system is Candida albicans. Kind of series: Antibiofilm activity against Candida albicans SC5314 assessed as inhibition of biofilm formation by turbidity based visual inspection method. It counts as functional. A digest of the protocol: as §3
For series [9], the system named is U-937. Kind of series: Cytotoxicity against human U937 cells assessed as cell viability at 0.125 to 32 ug/ml incubated for 24 to 48 hrs by MTT assay. Type of series: cell-based. A digest of the protocol:
as §2
(In general: Tetrazolium dyes change colour on reduction, which living cells bring about.)

Broadly, the MIC is the least concentration at which growth counts as inhibited. `Cl.O=C(OC(Cn1ccnc1)c1ccc(Cl)cc1Cl)c1ccc([N+](=O)[O-])cc1` (racemic): the MIC in series [1] is 8 µg/mL; in series [2], 8 µg/mL; in series [3], 32 µg/mL; in series [4], 4 µg/mL; in series [5] it was above 300 µg/mL.
With `Cl.O=C(OC(Cn1ccnc1)c1ccc(Cl)cc1Cl)c1ccc(-c2ccccc2)cc1` (racemic), the viability in series [6] was below 80%. In addition, the MBEC in series [7] was determined as 256 µg/mL. Besides, in series [8], the MBIC was found to be 2 µg/mL. The MIC in series [1] amounted to 512 µg/mL; in series [2], 0.25 µg/mL; in [3] it was 1 µg/mL; in [4], 0.25 µg/mL.
In the case of `COc1ccc(C(=O)O/N=C(\Cn2ccnc2)c2ccc(Cl)cc2Cl)cc1`, the MBEC in series [7] came to 512 µg/mL. Moreover, the Activity result in series [9] is reported as “Non-Toxic”. Also, in [8], the MBIC amounted to 2 µg/mL. In addition, the MIC in [1] was found to be 64 µg/mL (≈ 158 µM); in series [2], 0.5 µg/mL (≈ 1.24 µM); in series [3], 1 µg/mL (≈ 2.47 µM); in [4], 1 µg/mL (≈ 2.47 µM).
With `Cl.O=C(/C=C/c1ccccc1)OC(Cn1ccnc1)c1ccc(Cl)cc1Cl` (racemic), in series [7], the MBEC turned out to be 64 µg/mL. In addition, in [9], the Activity entry is reported as “Non-Toxic”. For the same compound, the MBIC in series [8] was 0.5 µg/mL. Further, the MIC was 4 µg/mL in series [1], 0.5 µg/mL in series [2], 1 µg/mL in series [3] and 1 µg/mL in series [4].
In the case of `Cl.O=C(OC(Cn1ccnc1)c1ccc(Cl)cc1Cl)c1ccc2ccccc2c1` (racemic), in series [7], the MBEC came to 256 µg/mL. The Activity entry in series [9] is given as “Non-Toxic”. Moreover, in series [8], the MBIC stood at 0.5 µg/mL. The MIC in series [1] worked out at 1 µg/mL; in series [2] it was 1 µg/mL; in series [3], 2 µg/mL; in [4], 1 µg/mL.
As for `Cl.O=C(OC(Cn1ccnc1)c1ccc(Cl)cc1Cl)c1ccc(Cl)cc1Cl` (racemic), the MIC in series [2] was found to be 128 µg/mL; in series [3], 256 µg/mL; in [4], 128 µg/mL; in [5], 300 µg/mL.
For the compound `CC(C)(C)c1ccc(C(=O)OC(Cn2ccnc2)c2ccc(Cl)cc2Cl)cc1.Cl` (racemic), the MIC in [2] was found to be 128 µg/mL; in [3] it was 256 µg/mL; in [4] it was 128 µg/mL; in series [5], 10 µg/mL.

For the origin of these results see ChEMBL document CHEMBL4396914, “Discovery of new azoles with potent activity against Candida spp. and Candida albicans biofilms through virtual screening” (Eur J Med Chem, 2019).
